Source: ChEMBL document CHEMBL1795243, “New microtubule polymerization inhibitors comprising a nitrooxymethylphenyl group” (Bioorg Med Chem, 2011)
Calls of active or inactive are those of the source. No cut-off for these calls is given here.

Columns and labels:
[1] = target: T1, Tubulin (Homo sapiens) (UniProt P68371+Q9H4B7+P0DPH7+P68366+Q13509+Q71U36+P04350+Q3ZCM7+P07437+P68363+Q9BQE3+Q6PEY2+Q13885+Q9BVA1+Q9BUF5); assay: Inhibition of alpha-tubulin polymerization in human HT1080 cells assessed as disruption of microtubule structures at 100 nM after 4 hrs using Hoechst staining by fluorescence microscopic analysis; assay type: cell-based; conditions: HT-1080
[2] = test system: MDA-MB-231; assay: Antiproliferative activity against human MDA-MB-231 cells after 72 hrs by cell counting kit analysis; assay type: functional, cell-based; conditions: MDA-MB-231, 72 h
How it was run: (§1)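 Cells grown with compound for 72 h, then growth quantified by WST-1 Cell Counting Kit. Final concentrations 1, 10, 25, 50, 100 and 200 μM. All media had 10% FBS, 37 °C, 5% CO2. Read-out IC50.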

[3] = test system: SW480; assay: Antiproliferative activity against human SW480 cells after 72 hrs by cell counting kit analysis; assay type: functional, cell-based; conditions: SW480, 72 h; how it was run: as §1
[4] = test system: SW-620; assay: Antiproliferative activity against human SW620 cells after 72 hrs by cell counting kit analysis; assay type: functional, cell-based; conditions: SW-620, 72 h; how it was run: as §1
[5] = test system: SK-BR-3; assay: Antiproliferative activity against human SK-BR-3 cells after 72 hrs by cell counting kit analysis; assay type: functional, cell-based; conditions: SK-BR-3, 72 h; how it was run: as §1
[6] = test system: HCT-116; assay: Antiproliferative activity against human HCT116 cells after 72 hrs by cell counting kit analysis; assay type: functional, cell-based; conditions: HCT-116, 72 h; how it was run: as §1
[7] = test system: MCF7; assay: Antiproliferative activity against human MCF7 cells after 72 hrs by cell counting kit analysis; assay type: functional, cell-based; conditions: MCF7, 72 h; how it was run: as §1
[8] = test system: HCT-116; assay: Cell cycle arrest in human HCT116 cells assessed as accumulation at G0/G1 phase at 40 uM after 24 hrs by FACS analysis (reference value: 76.5 %); assay type: functional
[9] = test system: HCT-116; assay: Cell cycle arrest in human HCT116 cells assessed as increase of phosphorylated histone H3 at Ser10 level at 40 uM after 24 hrs using propidium iodide staining by flow cytometry (reference value: 1.4 %); assay type: functional
[10] = test system: HCT-116; assay: Cell cycle arrest in human HCT116 cells assessed as accumulation at sub-G1 phase at 40 uM after 24 hrs by FACS analysis (reference value: 6.2 %); assay type: functional
[11] = test system: HCT-116; assay: Cell cycle arrest in human HCT116 cells assessed as accumulation at G2/M phase at 40 uM after 24 hrs by FACS analysis (reference value: 10.9 %); assay type: functional
[12] = test system: HCT-116; assay: Cell cycle arrest in human HCT116 cells assessed as increase of phosphorylated histone H3 at Ser10 level at 20 to 40 uM after 24 hrs by Western blotting; assay type: functional, cell-based
How it was run: (§2)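 HCT116 (1.0×10^6/dish) serum-starved 24 h, then treated 24 h in serum-free medium (0.4% DMSO control). Lysed 1 h at 0 °C in modified lysis buffer (pH 8.0, 1% NP-40). 7.5 µg protein run on SDS-PAGE and PVDF blot, probed for phospho-histone H3 Ser10 and total H3, ECL detection. Five independent experiments.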

[13] = test system: HCT-116; assay: Induction of apoptosis in human HCT116 cells at 40 uM after 48 hrs using FITC-TUNEL staining by flow cytometry (reference value: 7.3 %); assay type: functional
How it was run: (§3)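 HCT116 at 1.0×10^6 per 60 mm dish, treated 24 or 48 h (0.4% DMSO control). Floating plus adherent cells assayed with DeadEnd Fluorometric TUNEL System, and FITC-TUNEL-positive percentage read by flow cytometry. Five independent experiments.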

[14] = test system: HCT-116; assay: Cell cycle arrest in human HCT116 cells assessed as accumulation at S phase at 40 uM after 24 hrs by FACS analysis (reference value: 8.5 %); assay type: functional
[15] = test system: HCT-116; assay: Induction of apoptosis in human HCT116 cells at 40 uM after 24 hrs using FITC-TUNEL staining by flow cytometry; assay type: functional; how it was run: as §3
[16] = target: T1, Tubulin (Homo sapiens); assay: Inhibition of alpha-tubulin polymerization in human HT1080 cells assessed as disruption of microtubule structures at 10 uM after 4 hrs using Hoechst staining by fluorescence microscopic analysis; assay type: cell-based; conditions: HT-1080
[17] = test system: HCT-116; assay: Cell cycle arrest in human HCT116 cells assessed as accumulation at G0/G1 phase at 20 uM after 24 hrs by FACS analysis (reference value: 76.5 %); assay type: functional
[18] = test system: HCT-116; assay: Induction of apoptosis in human HCT116 cells at 20 uM after 48 hrs using FITC-TUNEL staining by flow cytometry (reference value: 7.3 %); assay type: functional; how it was run: as §3
[19] = target: Tubulin (Sus scrofa) (UniProt P02554+P02550); assay: Inhibition of purified porcine brain tubulin polymerization at 20 uM after 100 mins by fluorescence assay
How it was run: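 Porcine brain tubulin 2.0 mg/mL in General Tubulin Buffer with Tubulin Glycerol Buffer, GTP and DAPI. Added to compound prewarmed at 37 °C (final 2.0% DMSO, which is also the vehicle control). DAPI fluorescence (ex 340, em 460 nm) read kinetically over 100 min. Four independent experiments.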

[20] = Antiproliferative activity against human CCD-1059SK cells at 200 uM after 72 hrs by cell counting kit analysis; assay type: cell-based; how it was run: as §1
[21] = test system: HCT-116; assay: Cell cycle arrest in human HCT116 cells assessed as accumulation at sub-G1 phase at 20 uM after 24 hrs by FACS analysis (reference value: 6.2 %); assay type: functional
[22] = test system: HCT-116; assay: Cell cycle arrest in human HCT116 cells assessed as accumulation at G2/M phase at 20 uM after 24 hrs by FACS analysis (reference value: 10.9 %); assay type: functional
[23] = test system: HCT-116; assay: Cell cycle arrest in human HCT116 cells assessed as increase of phosphorylated histone H3 at Ser10 level at 20 uM after 24 hrs using propidium iodide staining by flow cytometry (reference value: 1.4 %); assay type: functional
[24] = test system: HCT-116; assay: Induction of apoptosis in human HCT116 cells at 20 uM after 24 hrs using FITC-TUNEL staining by flow cytometry; assay type: functional; how it was run: as §3
[25] = test system: HCT-116; assay: Cell cycle arrest in human HCT116 cells assessed as accumulation at S phase at 20 uM after 24 hrs by FACS analysis (reference value: 8.5 %); assay type: functional
[26] = test system: HCT-116; assay: Cell cycle arrest in human HCT116 cells assessed as increase of phosphorylated histone H3 at Ser10 level at 150 nM after 24 hrs by Western blotting; assay type: functional, cell-based; how it was run: as §2
[27] = test system: HCT-116; assay: Cell cycle arrest in human HCT116 cells assessed as accumulation at G2/M phase at 150 nM after 24 hrs by FACS analysis (reference value: 10.9 %); assay type: functional
[28] = test system: HCT-116; assay: Cell cycle arrest in human HCT116 cells assessed as accumulation at S phase at 150 nM after 24 hrs by FACS analysis (reference value: 8.5 %); assay type: functional
[29] = test system: HCT-116; assay: Cell cycle arrest in human HCT116 cells assessed as accumulation at G0/G1 phase at 150 nM after 24 hrs by FACS analysis (reference value: 76.5 %); assay type: functional
[30] = test system: HCT-116; assay: Cell cycle arrest in human HCT116 cells assessed as accumulation at sub-G1 phase at 150 nM after 24 hrs by FACS analysis (reference value: 6.2 %); assay type: functional
[31] = test system: HCT-116; assay: Induction of apoptosis in human HCT116 cells at 150 nM after 24 hrs using FITC-TUNEL staining by flow cytometry; assay type: functional; how it was run: as §3
[32] = test system: HCT-116; assay: Cell cycle arrest in human HCT116 cells assessed as increase of phosphorylated histone H3 at Ser10 level at 150 nM after 24 hrs using propidium iodide staining by flow cytometry (reference value: 1.4 %); assay type: functional
[33] = test system: HCT-116; assay: Induction of apoptosis in human HCT116 cells at 150 nM after 48 hrs using FITC-TUNEL staining by flow cytometry (reference value: 7.3 %); assay type: functional; how it was run: as §3

Chain of Tubulin (Sus scrofa) (P02550 whole entry, looked up): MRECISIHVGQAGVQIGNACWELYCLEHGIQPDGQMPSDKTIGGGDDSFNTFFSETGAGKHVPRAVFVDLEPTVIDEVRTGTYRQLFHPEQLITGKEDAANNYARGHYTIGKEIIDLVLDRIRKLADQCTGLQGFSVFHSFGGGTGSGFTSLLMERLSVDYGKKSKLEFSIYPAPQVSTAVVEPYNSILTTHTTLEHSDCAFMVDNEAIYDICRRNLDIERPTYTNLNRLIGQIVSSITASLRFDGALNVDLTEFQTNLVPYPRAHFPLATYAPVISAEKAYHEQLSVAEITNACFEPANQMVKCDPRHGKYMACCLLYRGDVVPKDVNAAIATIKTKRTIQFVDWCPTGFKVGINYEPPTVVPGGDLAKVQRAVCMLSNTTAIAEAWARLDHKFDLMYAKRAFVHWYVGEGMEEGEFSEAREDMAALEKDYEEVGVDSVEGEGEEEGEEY
Chain of Tubulin (Sus scrofa) (P02554 whole entry, looked up): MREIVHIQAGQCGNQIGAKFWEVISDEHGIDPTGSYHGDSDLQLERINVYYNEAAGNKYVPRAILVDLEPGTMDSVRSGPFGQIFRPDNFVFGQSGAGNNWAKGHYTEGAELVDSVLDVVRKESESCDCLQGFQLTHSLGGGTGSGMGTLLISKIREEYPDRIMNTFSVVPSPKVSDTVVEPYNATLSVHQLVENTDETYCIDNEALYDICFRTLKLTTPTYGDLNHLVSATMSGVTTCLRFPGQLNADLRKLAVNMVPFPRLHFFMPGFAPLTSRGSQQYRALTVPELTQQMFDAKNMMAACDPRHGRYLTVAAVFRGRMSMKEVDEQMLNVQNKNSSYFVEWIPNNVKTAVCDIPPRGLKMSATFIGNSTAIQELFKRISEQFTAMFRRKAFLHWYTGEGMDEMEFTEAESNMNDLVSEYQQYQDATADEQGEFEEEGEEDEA

Compound | IC50 [2] [µM] | IC50 [3] [µM] | IC50 [4] [µM] | IC50 [5] [µM] | IC50 [6] [µM] | IC50 [7] [µM] | also measured
CC(=O)O[C@H]1C(=O)[C@@]2(C)[C@H]([C@H](OC(=O)c3ccccc3)[C@]3(O)C[C@H](OC(=O)[C@H](O)[C@@H](NC(=O)c4ccccc4)c4ccccc4)C(C)=C1C3(C)C)[C@]1(OC(C)=O)CO[C@@H]1C[C@@H]2O | – | – | – | – | – | – | inhibition [1]: inactive
O=C(Nc1ccccc1)c1cccc(CO[N+](=O)[O-])c1 | 8.4 | 13.3 | 8.4 | 8.2 | 19.3 | > 100 | –
O=C(Nc1cccc(OC(=O)c2ccc(CO[N+](=O)[O-])cc2)c1)c1ccc(CO[N+](=O)[O-])cc1 | 6.7 | 8.4 | 7.6 | 6.3 | 6.2 | > 100 | –
O=C(Nc1ccccc1OC(=O)c1cccc(CO[N+](=O)[O-])c1)c1cccc(CO[N+](=O)[O-])c1 | 30 | 22.2 | 25.8 | 18.5 | 47.6 | > 100 | –
O=C(Nc1ccccc1)c1ccc(CO)cc1 | > 100 | > 100 | > 100 | 9.8 | 24.8 | > 100 | –
CC(=O)Oc1ccccc1C(=O)Oc1ccc(CO[N+](=O)[O-])cc1 | 14.4 | 19.1 | 15.1 | 30.5 | 68 | > 100 | Activity [8]: 53.7%; Activity [9]: 1.7%; Activity [10]: 15.3%; Activity [11]: 12%; Activity [12]: inactive; Activity [13]: 3.6%; Activity [14]: 18.8%; Activity [15]: 4%
O=C(Nc1ccccc1OC(=O)c1ccc(CCl)cc1)c1ccc(CCl)cc1 | 0.8 | 6.9 | 0.8 | 0.6 | 0.6 | 58.1 | –
O=C(Nc1ccccc1)c1ccccc1 [N-PHENYLBENZAMIDE] | > 100 | > 100 | > 100 | > 100 | > 100 | > 100 | –
O=C(Nc1ccccc1OC(=O)c1ccc(CO[N+](=O)[O-])cc1)c1ccc(CO[N+](=O)[O-])cc1 | 1.4 | 3.8 | 0.8 | 0.7 | 0.7 | > 100 | inhibition [16]: Active; Activity [17]: 52.4%; Activity [18]: 36.4%; inhibition [19]: Active; Activity [20]: Non-toxic; Activity [21]: 11%; Activity [22]: 29.3%; Activity [12]: Active; Activity [23]: 26.4%; Activity [24]: 4%; Activity [25]: 7.3%
O=C(Nc1ccccc1NC(=O)c1ccc(CO[N+](=O)[O-])cc1)c1ccc(CO[N+](=O)[O-])cc1 | > 100 | > 100 | > 100 | > 100 | > 100 | > 100 | –
CCc1ccc(C(=O)Nc2ccccc2)cc1 | > 100 | > 100 | > 100 | > 100 | > 100 | > 100 | –
O=C(Oc1ccccc1)c1ccc(CO[N+](=O)[O-])cc1 | 47.7 | 80.7 | 16.9 | 50.1 | 17.9 | > 100 | –
CC[C@]1(O)C[C@H]2CN(CCc3c([nH]c4ccccc34)[C@@](C(=O)OC)(c3cc4c(cc3OC)N(C=O)[C@H]3[C@@](O)(C(=O)OC)[C@H](OC(C)=O)[C@]5(CC)C=CCN6CC[C@]43[C@@H]65)C2)C1 [VINCRISTINE] | – | – | – | – | – | – | inhibition [1]: Active; Activity [26]: Active; Activity [27]: 28.6%; Activity [28]: 12.5%; Activity [29]: 35.9%; Activity [30]: 23%; Activity [31]: 4%; Activity [32]: 25.3%; Activity [33]: 31.6%
O=C(Nc1ccccc1)c1ccc(CCl)cc1 | 0.8 | 0.9 | 0.8 | 0.7 | 1.2 | 54.3 | –
